Source: PubChem (Broad Institute)
Only some compounds are listed: those with a hit (about 1.4% of all), similar ones and a draw of the others.
GSIS activator = primary screen for activators of insulin secretion dependent on glucose, INS-1E cells, GLuc reporter luminescence; INS-1E GLuc reporter insulin secretion, 2-3 h; activation, % at 16.6 µM; 0.61% of 370,000 active;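 active = lowest replicate activation of at least 40%, so every replicate reaches that level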;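 also: 0% = median of neutral control wells and 100% = median of IBMX positive control wells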
Env fusion inh = HIV envelope-mediated fusion inhibition; HeLa-JRFL Env/CEM21 cell fusion, luciferase; inhibition, % at 12.3 µM; 1.1% of 360,000 active;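 active = mean replicate inhibition score of at least 50 and every replicate individually at or above 50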;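 also: 0% = plate neutral controls and 100% = maraviroc near 300 nM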
FN deposit inh = fibronectin deposition inhibition. 0.086% of 350,000 active. inhibition, % at 12.6 µM. AID 743247. AH1F fibroblasts, Alexa488-fibronectin deposition fluorescence, overnight;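 active = mean inhibition across replicates of 30% or more, regardless of how many single replicates reach that level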;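 also: positive control wells lacked labelled fibronectin entirely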
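Material: AH1F fibroblast monolayer depositing Alexa488-labelled fibronectin into matrix / Amount: 10000 AH1F cells per well / Signal: fluorescence 485/525 nm / Medium: DMEM, 2% serum / Compound: single dose, pinned / Incubation: 1 h cell adhesion before compound, then overnight fibronectin incubation / Reagent: Alexa488-FN, 24 nM final / Read-out: inhibition of fibronectin deposition signal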
ERp5 inh = inhibitors of human ERp5 | ERp5 insulin aggregation, absorbance 650 nm, 90 min | Q15084 | 0.05% of 350,000 active | inhibition, % at 9.99 µM;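 active = mean replicate inhibition above about 25%, with every replicate also reaching it, limit read from the data, passing the limit was not always enough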
Target sequence (Q15084 whole entry, looked up): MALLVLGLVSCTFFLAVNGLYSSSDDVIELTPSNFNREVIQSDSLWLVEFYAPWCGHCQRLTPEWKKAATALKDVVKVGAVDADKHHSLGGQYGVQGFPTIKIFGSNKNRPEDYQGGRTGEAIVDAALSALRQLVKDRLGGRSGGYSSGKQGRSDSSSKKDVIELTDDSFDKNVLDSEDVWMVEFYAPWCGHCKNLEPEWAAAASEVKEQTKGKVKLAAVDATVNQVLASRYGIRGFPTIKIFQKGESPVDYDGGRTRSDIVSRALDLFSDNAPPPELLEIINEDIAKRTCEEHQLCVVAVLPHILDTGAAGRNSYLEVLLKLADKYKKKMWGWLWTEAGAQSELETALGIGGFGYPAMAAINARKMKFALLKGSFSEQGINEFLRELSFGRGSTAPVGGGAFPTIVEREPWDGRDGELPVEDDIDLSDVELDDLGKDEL
PDI turbidity = blocks human protein disulfide isomerase activity. P07237. PDI insulin aggregation turbidity, A650, 90 min. inhibition, % at 10 µM. 0.052% of 350,000 active. AID 588391;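 active = mean inhibition across replicates of 30% or more, whatever share of single replicates reach that level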
Numbers without * were called inactive; ! = repeats disagree; [ ] = dose if it differs, or a comment.

`O=C(CSCc1nc2ccccc2[nH]1)Nc1ccc2ccccc2c1` gave GSIS activator -21.1, Env fusion inh 70.6*, FN deposit inh -12.5 and PDI turbidity -3.8.
Cc1ccccc1S(=O)(=O)N1C[C@@H]2N[C@H](C1)C2c1ccc(/C=C/c2ccccc2)cc1 (stereo not given in full) was read as GSIS activator 6.1 and FN deposit inh -11.7.
For CC1CCc2c(sc3ncnc(N4CCOCC4)c23)C1 (stereo not given) the results were Env fusion inh 92.2*, FN deposit inh 3.4 and PDI turbidity 2.9.
Screening Cc1ccc2[nH]c(=O)c(C3C(C#N)=C(N)Oc4c3ccc3cccnc43)cc2c1 (stereo not given) returned Env fusion inh 47.4, FN deposit inh 3.1 and PDI turbidity -3.8.
Screening CCC(=O)Nc1ccc2c(c1)C(=O)N(C)[C@@H]1CC[C@H](CC(=O)NC3CCCC3)O[C@H]1CO2 returned GSIS activator 2.3, Env fusion inh 7.4[16.7 µM] and ERp5 inh -2.8.
Screening Cc1cccc2nc(-c3ccco3)c(Nc3ccc4c(c3)OCO4)n12 returned GSIS activator 8.4, Env fusion inh 27.2, FN deposit inh 1.1, ERp5 inh -2.0 and PDI turbidity 5.5.
Screening CCCOP(=O)(OCCC)C(Nc1cccc(C(F)(F)F)c1)c1ccc(C)cc1 (stereo not given) returned GSIS activator -18.1, Env fusion inh 80.6*, FN deposit inh -5.7 and PDI turbidity -7.2.
O=S(=O)(c1ccccc1F)N1C[C@@H]2N[C@H](C1)C2c1ccc(/C=C/c2ccccc2)cc1 (stereo not given in full) was read as GSIS activator 170.6*!, FN deposit inh 3.0 and ERp5 inh 3.4.
Screening CC(C)(C)c1ccccc1OCC(O)CN1CCN(c2ccccn2)CC1 (stereo not given) returned GSIS activator 63.4*, Env fusion inh 5.1, FN deposit inh -0.1, ERp5 inh 0.0 and PDI turbidity 6.3.
`CSc1nc(NC(C)C)nc(N2CCOCC2)n1` gave GSIS activator 115.9* and PDI turbidity -9.0.
`Cc1cccc(C2N=C(N)Nc3nc4ccccc4n32)c1` (stereo not given) gave GSIS activator 55.8*, Env fusion inh 3.6, FN deposit inh -5.0, ERp5 inh -1.2 and PDI turbidity 5.5.
`O=C(C[C@H]1C=C[C@@H](NC(=O)c2ccncc2)[C@H](CO)O1)Nc1ccccc1` gave GSIS activator 8.3, FN deposit inh 11.5 and ERp5 inh 3.0.
Screening COc1ccc(NC(=O)Nc2ccc3c(c2)C(=O)N([C@H](C)CO)C[C@H](C)[C@H](CN(C)S(=O)(=O)c2ccc(F)cc2)O3)cc1 returned GSIS activator -13.0 and Env fusion inh 69.3*[16.7 µM].
For CC(C)CC#Cc1ccc2c(c1)O[C@@H](CN(C)Cc1cccc(F)c1)[C@@H](C)CN([C@H](C)CO)S2(=O)=O the results were GSIS activator -2.3, Env fusion inh 9.7[16.7 µM], FN deposit inh -8.2 and ERp5 inh -0.6.
Screening Cc1nn(C)cc1NC(=O)C[C@H]1CC[C@@H]2[C@@H](COc3ccc(NC(=O)C4CCC4)cc3C(=O)N2C)O1 returned GSIS activator 4.2, Env fusion inh 60.4*[16.7 µM] and FN deposit inh -17.1.
`CC(C)(C)NC(=O)C(c1ccncc1)N(C(=O)C1CSC(=O)C1)c1ccccc1` (stereo not given) gave GSIS activator -7.9, Env fusion inh 4.3, FN deposit inh -12.5, ERp5 inh -1.1 and PDI turbidity -1.9.
Screening O=C(NC1CC1)C1=C[C@H](c2csc3ccccc23)C[C@H](OCCCCO)O1 returned GSIS activator 7.8, Env fusion inh -22.8, FN deposit inh 11.6, ERp5 inh -1.9 and PDI turbidity 10.7.
Screening O=C(c1ccc(Cl)s1)N1CCN(c2nc3ccccc3s2)CC1 returned GSIS activator -10.7, Env fusion inh 77.1*, FN deposit inh -1.1, ERp5 inh 3.8 and PDI turbidity 4.9.
`CC(C)NC(=O)Nc1ccc2c(c1)C(=O)N([C@H](C)CO)C[C@H](C)[C@H](CN(C)S(=O)(=O)c1cn(C)cn1)O2` gave GSIS activator -4.2, Env fusion inh -29.8[16.7 µM], FN deposit inh 5.6 and ERp5 inh 1.7.
CCCCCCC1CCC(C(=O)Nn2c(C)nc3ccccc3c2=O)CC1 (stereo not given) was read as GSIS activator 69.4*, Env fusion inh 1.0, FN deposit inh -7.9 and PDI turbidity 0.5.
`Cc1ccccc1S(=O)(=O)NC(=O)C1(C)CCN1C(=O)CCc1ccc(Cl)cc1Cl` (stereo not given) gave GSIS activator 30.2, Env fusion inh 71.0*, FN deposit inh 4.5, ERp5 inh -5.1 and PDI turbidity -0.2.
For O=C(CCCN1CCOCC1)c1ccc2c(c1)OCCO2 the results were PDI turbidity 1.2.
COc1ccc(NC(=O)c2sc3nc(N4CCOCC4)c4c(c3c2N)CC(C)(C)OC4)cc1 was read as GSIS activator 26.2, Env fusion inh 7.7, ERp5 inh -6.2 and PDI turbidity -24.9.
`CCC1(c2ccccc2)NC(=O)N(CC(=O)Nc2cc(S(=O)(=O)N3CCCCC3)ccc2OC(C)C)C1=O` (stereo not given) gave GSIS activator -10.9, Env fusion inh 98.0*, FN deposit inh -5.9, ERp5 inh -0.1 and PDI turbidity 2.0.
Screening CC(=O)N(C)C[C@@H]1Oc2ncc(-c3cccc(F)c3)cc2C(=O)N([C@H](C)CO)C[C@H]1C returned GSIS activator 14.2, Env fusion inh -4.6[16.7 µM], FN deposit inh 8.5 and ERp5 inh -0.6.
For O=C(Nc1ccccc1F)N[C@H]1CC[C@@H](CCNC(=O)C2CCCC2)O[C@@H]1CO the results were GSIS activator -2.6, Env fusion inh 10.5[16.7 µM], FN deposit inh 4.1 and ERp5 inh -3.5.
CCc1ccccc1Nc1nc(N)nc(CSCC(=O)Nc2ccc(C)c(C)c2)n1 was read as GSIS activator -17.2, Env fusion inh 71.3*, FN deposit inh 19.3, ERp5 inh 0.0 and PDI turbidity -10.4.
`COc1ccc(S(=O)(=O)N(C)C[C@@H]2Oc3ccc(NC(=O)c4ccncc4)cc3C(=O)N([C@H](C)CO)C[C@@H]2C)cc1` gave GSIS activator 98.3 and ERp5 inh 63.9*.
COc1ccc(S(=O)(=O)N(C)C[C@@H]2Oc3cc(Br)ccc3S(=O)(=O)N([C@H](C)CO)C[C@@H]2C)cc1 was read as GSIS activator -18.8, Env fusion inh 57.3*!, FN deposit inh -5.5, ERp5 inh 5.8 and PDI turbidity 7.5.
Screening COc1ccc(NS(=O)(=O)c2cccc(C(=O)NNC(=O)CNC(=O)c3ccc(C)cc3)c2)cc1 returned GSIS activator 0.4, Env fusion inh 67.6*, FN deposit inh 2.1, ERp5 inh -3.0 and PDI turbidity 4.0.
`O=C(c1cccc(F)c1)N1C[C@H]2[C@@H](c3ccccc31)[C@@H](CO)N2C(=O)c1ccccn1` gave GSIS activator 13.5 and ERp5 inh 3.8.
